What is called pEC50 is the EC50 on a negative log10 scale, so that one unit is a factor of ten. In general, solubility refers to how much of the substance goes into solution per volume. Lower therefore signals a poorly soluble substance.

Eight molecules from ChEMBL document CHEMBL4715832, “Isoquinoline-based biaryls as a robust scaffold for microtubule inhibitors” (Eur J Med Chem, 2020) can be followed below.

pEC50: −log10 of the molar value. Calls of active or inactive are those of the source. The calls are words filed in the database; no cut-off is given here.

The test system of series [1] is HeLa. In words: Induction of microtubule network depolymerization in human HeLa cells assessed as appearance of defective spindles at 120 nM after 24 hrs by immunofluorescence staining based confocal microscopic analysis. Format: cell-based. In short, it runs like this: (§1)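 HeLa cells on glass coverslips (50,000/well), adhered 18 h, then treated 24 h (DMSO 1% final). Fixed with 0.5% glutaraldehyde, quenched with 0.1% NaBH4, blocked in PBS + 10% FCS. Stained with rabbit anti-alpha-tubulin (1:400, 1 h) and Alexa 488 goat anti-rabbit secondary, with DAPI nuclear counterstain. Imaged by confocal microscopy with z-stack projections.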

Series [2] in a line: Toxicity in ip dosed Balb/c mouse. Format: organism-based. As to conditions: in vivo. In short, it runs like this:
(§2)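 Single-administration dose escalation in male and female Balb/c mice, given i.p. or i.v., to find the maximal tolerated dose of the phosphate prodrug.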

The test system of series [3] is HeLa. The series can be described thus: Induction of microtubule network depolymerization in human HeLa cells assessed as accumulation of rounded cells at 120 nM after 24 hrs by immunofluorescence staining based confocal microscopic analysis. In kind it is cell-based. The procedure, abridged: as §1
Series [4] has as its system HeLa. The series can be described thus: Antiproliferative activity against human HeLa cells assessed as reduction in cell growth after 48 hrs by resazurin dye based fluorescence assay. In kind it is functional. The procedure, abridged:
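HeLa cells grown in DMEM with 10% FCS and penicillin/streptomycin, 37 °C, 5% CO2. Seeded 5,000 cells/well, treated 24 h later with DMSO 1% final, then incubated 48 h. Resazurin reduction to resorufin measured over 3 h at 37 °C by fluorescence (ex 544/em 590 nm). Normalised to cosolvent control (100%) and cell-free wells (0%). Means of at least three independent experiments.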
A general note: Resazurin is reduced to fluorescent resorufin, in cell work by metabolically active cells.

Series [5] concerns HeLa. The series can be described thus: Inhibition of tubulin polymerization in human HeLa cells harboring EB3-YFP plasmid assessed as disappearance of […] comet at 10 uM after 2 mins by microscopic analysis. In kind it is cell-based. The procedure, abridged:
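HeLa cells (12,000/well) transiently transfected 24 h after seeding with EB3-YFP plasmid, imaged 24 h later by spinning-disc confocal at 37 °C, 5% CO2 (514 nm, 300 ms exposure, 45 frames/min). Five reference frames taken, compound added, 2 min incubation, then 5 more frames. EB3 comets counted by maxima detection; 7 cells from three independent trials.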

The test system of series [6] is HeLa. The series can be described thus: Cell cycle arrest in human HeLa cells assessed as accumulation at G2/M phase at 500 nM measured after 24 hrs by propidium iodide staining based flow cytometry. Format: functional. The procedure, abridged: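 HeLa cells seeded 50,000/well, treated 24 h; collected, stained with 2 mg/mL propidium iodide at 4 °C for 30 min, analysed by flow cytometry (30,000 cells per condition); cells assigned to sub-G1, G1, S and G2/M by DNA content (PI signal). DMSO cosolvent 1% final.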
(In general: A flow cytometer gives signals particle by particle.)

Series [7] can be described thus: Toxicity in Balb/c mouse at 25 mg/kg, ip administered at 48 hrs interval for 3 times. Format: organism-based. As to conditions: in vivo. The procedure, abridged: (§3)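 Male and female Balb/c mice dosed 3 times at 48 h intervals with 25 mg/kg of the phosphate prodrug, by the route named, and monitored for tolerability.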
Series [8] is described as follows: Toxicity in iv dosed Balb/c mouse. As to conditions: in vivo. In kind it is organism-based. The procedure, abridged: as §2
Series [9] can be described thus: Solubility of compound in aqueous buffer. In kind it is physicochemical.
Series [10] relates to HeLa. The series can be described thus: Induction of microtubule network depolymerization in human HeLa cells after 24 hrs by immunofluorescence staining based confocal microscopic analysis. Format: cell-based. The procedure, abridged: (§4)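 HeLa cells seeded on glass coverslips (50,000 cells/well), allowed to adhere 18 h, then treated 24 h. Fixed with 0.5% glutaraldehyde, quenched with 0.1% NaBH4, blocked with PBS + 10% FCS. Stained with rabbit anti-alpha-tubulin (1:400, 1 h), then Alexa Fluor 488 anti-rabbit secondary, with DAPI nuclear counterstain. Imaged by confocal microscopy, including z-stack projections.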

Series [11] relates to HeLa. The series can be described thus: Induction of microtubule network depolymerization in human HeLa cells assessed as appearance of defective chromosome alignment at 120 nM after 24 hrs by immunofluorescence staining based confocal microscopic analysis. Format: cell-based. In short, it runs like this:
as §1

Series [12] concerns HeLa. In words: Induction of microtubule network depolymerization in human HeLa cells assessed as induction of mitotic arrest at 120 nM after 24 hrs by immunofluorescence staining based confocal microscopic analysis. Format: cell-based. The procedure, abridged: as §1
Series [13] in a line: Toxicity in Balb/c mouse at 25 mg/kg, iv administered at 48 hrs interval for 3 times. In kind it is organism-based. As to conditions: in vivo. The procedure, abridged:
as §3

Another series relates to HL-60. In words: Antiproliferative activity against human HL-60 cells assessed as reduction in cell growth after 24 hrs by MTT assay. In kind it is functional, cell-based. As to conditions: HL-60, 24 h. In short, it runs like this:
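HL-60 cells grown in RPMI 1640 with 10% FCS, no antibiotics, 37 °C, 5% CO2. Seeded 9,000 cells/well, treated 24 h later with DMSO cosolvent at 1% final. After 24 h, MTT 0.5 mg/mL for 2 h, absorbance read. Normalised to cosolvent control (100%) and Triton X-100-treated cells (0%). Means of at least three independent experiments.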

A short description of series [14]: Solubility of compound. Format: physicochemical.
Series [15] has as its system HeLa. In words: Induction of microtubule network depolymerization in human HeLa cells at 15 uM after 24 hrs by immunofluorescence staining based confocal microscopic analysis. Format: cell-based. The procedure, abridged: as §4

For `COc1cc2c(-c3cc(OC)c(OC)c(OC)c3)nccc2cc1OP(=O)([O-])[O-].[Na+].[Na+]`, the outcome in the series on HeLa [1], in the series with HeLa [3], in the series on HeLa [6], in the series with HeLa [11] and in the series with HeLa [12] was Active. Further, the MTD in series [2] stood at 32 mg/kg; in [8], 50 mg/kg. Besides, the Activity entry with HeLa [4] was “Dose-dependent effect”; in [7] it was “Non-Toxic”; in the series with HeLa [10], “Dose-dependent effect”; in [13], “Non-Toxic”. For the same molecule, the pEC50 in the series on HeLa [4] was 6.77; with HL-60 it was 6.24. Moreover, the inhibition entry with HeLa [5] is “Active”. The molecule further yielded a solubility in series [9] of over 10 mM.
On to `COc1ccc2ccnc(-c3cc(OC)c(OC)c(OC)c3)c2c1`, for which, in the series with HeLa [4], the Activity entry is “Dose-dependent effect” and the pEC50 is 6.74. In addition, the Activity result with HeLa [10] was “Dose-dependent effect”.
With `COc1ccc([C@H](O)c2nccc3c(OC)c(OC)c(OC)cc23)cc1`, the pEC50 in the series with HeLa [4] is under 4.00.
On the same count and under the same terms, then `COc1ccc(-c2nccc3c(OC)c(OC)c(OC)cc23)c(C(=O)O)c1`, with under 4.00.
Take `COc1ccc2cc[n+](C)c(-c3cc(OC)c(OC)c(OC)c3)c2c1`: the pEC50 in the series on HeLa [4] was under 4.52. Also, in the series with HeLa [10], the outcome was inactive.
On to `COc1cc(-c2nccc3c(OC)c(OC)c(OC)cc23)ccc1O`, for which, in the series on HeLa [4], the pEC50 was 4.30.
For `COc1cc(-c2nccc3cc4c(cc23)OCO4)cc(OC)c1OC`, the pEC50 with HeLa [4] is under 4.70. For the same molecule, the solubility result in [14] is on record as “Insoluble”. Also, the outcome in the series with HeLa [10] and in the series with HeLa [15] was inactive.
In the case of `COc1cccc(-c2nccc3c(OC)c(OC)c(OC)cc23)c1`, the pEC50 in the series on HeLa [4] is 4.82.
